# Laboratory results: ChEMBL document CHEMBL5649168, “Discovery of a selective catalytic p300/CBP inhibitor that targets lineage-specific tumours” (Nature, 2017)
# Calls of active or inactive are those of the source. The rule behind the calls is not given here.
# Assays:
# CREB-binding protein = CREB-binding protein (Homo sapiens, UniProt Q92793); experiment: Inhibition of CBP in human 22Rv1 cells at 3 uM incubated for 24 hrs by Western blotting analysis; type: cell-based
# [1] = Toxicity in CB17 SCID mouse xenografted with human LuCaP-77 CR cell assessed as body weight loss at 100 mg/kg, ip BID administered for 7 days relative to control; type: organism-based; settings: in vivo, 168 h, time 7 day
# [2] = target: ALK tyrosine kinase receptor (Homo sapiens, UniProt Q9UM73); experiment: Inhibition of ALK (unknown origin)
# [3] = target: Tyrosine-protein kinase BTK (Homo sapiens, UniProt Q06187); experiment: Inhibition of BTK (unknown origin)
# [4] = target: Fibroblast growth factor receptor 1 (Homo sapiens, UniProt P11362); experiment: Inhibition of FGFR1 (unknown origin)
# [5] = target: Dual specificity mitogen-activated protein kinase kinase 3 (Homo sapiens, UniProt P46734); experiment: Inhibition of MAP2K3 (unknown origin)
# [6] = target: Serine/threonine-protein kinase 4 (Homo sapiens, UniProt Q13043); experiment: Inhibition of MST1 (unknown origin)
# [7] = target: Serine/threonine-protein kinase Nek2 (Homo sapiens, UniProt P51955); experiment: Inhibition of Nek2 (unknown origin)
# [8] = target: cGMP-dependent protein kinase 1 (Homo sapiens, UniProt Q13976); experiment: Inhibition of PKG1alpha (unknown origin)
# [9] = target: Serine/threonine-protein kinase pim-1 (Homo sapiens, UniProt P11309); experiment: Inhibition of Pim1 (unknown origin)
# [10] = target: Serine/threonine-protein kinase pim-2 (Homo sapiens, UniProt Q9P1W9); experiment: Inhibition of Pim2 (unknown origin)
# [11] = target: CREB-binding protein/Histone acetyltransferase p300 (Homo sapiens, UniProt Q09472+Q92793); experiment: Inhibition of p300/CBP in human 22Rv1 cells assessed as reduction in H3K9Ac level incubated for 3 hrs by Hoechst 33342 staining based high content microscopy analysis; type: cell-based
# How it was run: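 Cells received an 8-point half-log dilution series from 10 µM. They were then fixed in 10% formaldehyde (10 min, RT), permeabilised with 0.1% Triton X-100 and blocked with 1% BSA for 1 h. Primary antibodies were applied overnight at 4 °C, followed by Alexa488 anti-rabbit, Alexa555 anti-mouse and Hoechst 33342 for 1 h. Fifteen fields per well were imaged and average mean intensity taken. EC50 came from a sigmoidal fit.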
# NCI-H727 = experiment: Antiproliferative activity against human NCI-H727 cells assessed as inhibition of cell viability incubated for 3 to 5 days by Celltiter-Glo luminescent assay; type: functional, cell-based
# HCC2935 = experiment: Antiproliferative activity against human HCC2935 cells assessed as inhibition of cell viability incubated for 3 to 5 days by Celltiter-Glo luminescent assay; type: functional, cell-based
# NCI-H146 = experiment: Antiproliferative activity against human NCI-H146 cells assessed as inhibition of cell viability incubated for 3 to 5 days by Celltiter-Glo luminescent assay; type: functional, cell-based
# NCI-H209 = experiment: Antiproliferative activity against human NCI-H209 cells assessed as inhibition of cell viability incubated for 3 to 5 days by Celltiter-Glo luminescent assay; type: functional, cell-based
# NCI-H211 = experiment: Antiproliferative activity against human NCI-H211 cells assessed as inhibition of cell viability incubated for 3 to 5 days by Celltiter-Glo luminescent assay; type: functional, cell-based
# NCI-H69 = experiment: Antiproliferative activity against human NCI-H69 cells assessed as inhibition of cell viability incubated for 3 to 5 days by Celltiter-Glo luminescent assay; type: functional, cell-based
# NCI-H1417 = experiment: Antiproliferative activity against human NCI-H1417 cells assessed as inhibition of cell viability incubated for 3 to 5 days by Celltiter-Glo luminescent assay; type: functional, cell-based
# BT-20 = experiment: Antiproliferative activity against human BT-20 cells assessed as inhibition of cell viability incubated for 3 to 5 days by Celltiter-Glo luminescent assay; type: functional, cell-based
# MDA-MB-453 = experiment: Antiproliferative activity against human MDA-MB-453 cells assessed as inhibition of cell viability incubated for 3 to 5 days by Celltiter-Glo luminescent assay; type: functional, cell-based
# HCC1806 = experiment: Antiproliferative activity against human HCC1806 cells assessed as inhibition of cell viability incubated for 3 to 5 days by Celltiter-Glo luminescent assay; type: functional, cell-based
# HCC1395 = experiment: Antiproliferative activity against human HCC1395 cells assessed as inhibition of cell viability incubated for 3 to 5 days by Celltiter-Glo luminescent assay; type: functional, cell-based
# KMS-11 = experiment: Antiproliferative activity against human KMS-11 cells assessed as inhibition of cell viability incubated for 3 to 5 days by Celltiter-Glo luminescent assay; type: functional, cell-based
# NCI-H929 = experiment: Antiproliferative activity against human NCI-H929 cells assessed as inhibition of cell viability incubated for 3 to 5 days by Celltiter-Glo luminescent assay; type: functional, cell-based
# L-363 = experiment: Antiproliferative activity against human L-363 cells assessed as inhibition of cell viability incubated for 3 to 5 days by Celltiter-Glo luminescent assay; type: functional, cell-based
# Karpas-1106P = experiment: Antiproliferative activity against human KARPAS-1106P cells assessed as inhibition of cell viability incubated for 3 to 5 days by Celltiter-Glo luminescent assay; type: functional, cell-based
# Daudi = experiment: Antiproliferative activity against human Daudi cells assessed as inhibition of cell viability incubated for 3 to 5 days by Celltiter-Glo luminescent assay; type: functional, cell-based
# Raji = experiment: Antiproliferative activity against human Raji cells assessed as inhibition of cell viability incubated for 3 to 5 days by Celltiter-Glo luminescent assay; type: functional, cell-based
# OCI-Ly3 = experiment: Antiproliferative activity against human OCILY3 cells assessed as inhibition of cell viability incubated for 3 to 5 days by Celltiter-Glo luminescent assay; type: functional, cell-based
# SU-DHL-5 = experiment: Antiproliferative activity against human SuDHL5 cells assessed as inhibition of cell viability incubated for 3 to 5 days by Celltiter-Glo luminescent assay; type: functional, cell-based
# Pfeiffer = experiment: Antiproliferative activity against human Pfeiffer cells assessed as inhibition of cell viability incubated for 3 to 5 days by Celltiter-Glo luminescent assay; type: functional, cell-based
# WSU-NHL = experiment: Antiproliferative activity against human WSU-NHL cells assessed as inhibition of cell viability incubated for 3 to 5 days by Celltiter-Glo luminescent assay; type: functional, cell-based
# OCI-AML2 = experiment: Antiproliferative activity against human OCI-AML2 cells assessed as inhibition of cell viability incubated for 3 to 5 days by Celltiter-Glo luminescent assay; type: functional, cell-based
# U-937 = experiment: Antiproliferative activity against human U937 cells assessed as inhibition of cell viability incubated for 3 to 5 days by Celltiter-Glo luminescent assay; type: functional, cell-based
# [12] = Half life in CB17 SCID mouse xenografted with LuCaP-77 CR cell at 100 mg/kg, ip administered for 7 days; type: ADME, organism-based; settings: in vivo, time 7 day
# [13] = AUC in CB17 SCID mouse xenografted with LuCaP-77 CR cell at 50 mg/kg, ip administered for 7 days; type: ADME, organism-based; settings: in vivo, time 7 day
# [14] = AUC in CB17 SCID mouse xenografted with LuCaP-77 CR cell at 100 mg/kg, ip administered for 7 days; type: ADME, organism-based; settings: in vivo, time 7 day
# [15] = target: Histone acetyltransferase p300 (Homo sapiens, UniProt Q09472)
# Chain of cGMP-dependent protein kinase 1 (Q13976 whole entry): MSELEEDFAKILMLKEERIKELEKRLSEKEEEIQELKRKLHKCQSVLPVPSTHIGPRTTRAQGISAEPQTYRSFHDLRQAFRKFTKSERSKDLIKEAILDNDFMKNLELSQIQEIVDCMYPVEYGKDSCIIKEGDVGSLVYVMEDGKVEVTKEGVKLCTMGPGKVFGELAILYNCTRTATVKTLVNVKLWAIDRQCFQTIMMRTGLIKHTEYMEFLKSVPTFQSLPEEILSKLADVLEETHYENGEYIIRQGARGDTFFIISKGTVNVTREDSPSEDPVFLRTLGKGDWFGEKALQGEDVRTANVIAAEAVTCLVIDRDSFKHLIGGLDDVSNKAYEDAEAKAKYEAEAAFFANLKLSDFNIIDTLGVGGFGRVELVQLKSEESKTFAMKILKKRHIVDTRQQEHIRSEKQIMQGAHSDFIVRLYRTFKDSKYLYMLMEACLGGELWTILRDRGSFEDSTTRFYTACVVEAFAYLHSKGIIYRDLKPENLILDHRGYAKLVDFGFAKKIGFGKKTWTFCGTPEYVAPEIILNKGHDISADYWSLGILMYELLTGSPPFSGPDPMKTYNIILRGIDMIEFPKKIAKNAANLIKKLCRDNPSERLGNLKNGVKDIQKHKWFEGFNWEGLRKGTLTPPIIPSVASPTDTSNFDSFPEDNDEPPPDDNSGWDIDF
# Chain of Fibroblast growth factor receptor 1 (P11362 whole entry): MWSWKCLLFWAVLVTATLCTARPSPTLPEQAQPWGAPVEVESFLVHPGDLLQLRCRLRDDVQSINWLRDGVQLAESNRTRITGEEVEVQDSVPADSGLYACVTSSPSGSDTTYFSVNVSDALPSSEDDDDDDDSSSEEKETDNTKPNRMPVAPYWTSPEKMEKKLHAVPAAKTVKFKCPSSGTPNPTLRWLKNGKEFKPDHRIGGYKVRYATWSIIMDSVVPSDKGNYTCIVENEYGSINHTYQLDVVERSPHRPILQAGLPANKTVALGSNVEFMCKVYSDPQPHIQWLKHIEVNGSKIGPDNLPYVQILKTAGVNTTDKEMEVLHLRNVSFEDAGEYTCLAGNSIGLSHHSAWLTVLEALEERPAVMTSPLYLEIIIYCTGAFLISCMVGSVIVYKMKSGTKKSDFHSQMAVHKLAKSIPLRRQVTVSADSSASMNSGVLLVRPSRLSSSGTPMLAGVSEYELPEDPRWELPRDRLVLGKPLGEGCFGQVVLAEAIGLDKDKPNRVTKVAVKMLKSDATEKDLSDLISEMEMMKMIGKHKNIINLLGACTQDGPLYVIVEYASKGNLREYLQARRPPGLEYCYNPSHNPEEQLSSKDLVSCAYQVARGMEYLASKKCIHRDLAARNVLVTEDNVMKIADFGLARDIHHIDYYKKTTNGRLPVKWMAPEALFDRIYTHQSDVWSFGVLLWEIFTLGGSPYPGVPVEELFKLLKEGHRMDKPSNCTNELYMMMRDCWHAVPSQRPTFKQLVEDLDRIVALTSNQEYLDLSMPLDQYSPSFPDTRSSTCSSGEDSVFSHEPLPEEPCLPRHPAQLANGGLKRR
# Chain of Tyrosine-protein kinase BTK (Q06187 whole entry): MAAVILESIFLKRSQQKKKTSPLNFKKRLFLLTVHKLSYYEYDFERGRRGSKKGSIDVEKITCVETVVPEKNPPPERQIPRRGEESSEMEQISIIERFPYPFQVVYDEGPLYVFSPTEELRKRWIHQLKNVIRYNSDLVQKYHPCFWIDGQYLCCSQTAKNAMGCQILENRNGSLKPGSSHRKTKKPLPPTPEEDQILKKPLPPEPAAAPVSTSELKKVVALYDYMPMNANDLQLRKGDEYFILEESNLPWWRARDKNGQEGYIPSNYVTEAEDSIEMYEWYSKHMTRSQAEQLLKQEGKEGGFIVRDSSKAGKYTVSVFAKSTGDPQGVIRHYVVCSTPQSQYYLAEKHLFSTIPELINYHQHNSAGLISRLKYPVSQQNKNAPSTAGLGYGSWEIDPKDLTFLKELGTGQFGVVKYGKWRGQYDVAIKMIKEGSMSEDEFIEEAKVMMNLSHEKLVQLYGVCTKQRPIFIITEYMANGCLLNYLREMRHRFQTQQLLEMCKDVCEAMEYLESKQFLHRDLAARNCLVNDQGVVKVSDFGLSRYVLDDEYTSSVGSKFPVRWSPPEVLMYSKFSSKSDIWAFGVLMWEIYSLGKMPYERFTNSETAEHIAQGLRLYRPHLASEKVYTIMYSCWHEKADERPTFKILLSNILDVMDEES
# Chain of Serine/threonine-protein kinase Nek2 (P51955 whole entry): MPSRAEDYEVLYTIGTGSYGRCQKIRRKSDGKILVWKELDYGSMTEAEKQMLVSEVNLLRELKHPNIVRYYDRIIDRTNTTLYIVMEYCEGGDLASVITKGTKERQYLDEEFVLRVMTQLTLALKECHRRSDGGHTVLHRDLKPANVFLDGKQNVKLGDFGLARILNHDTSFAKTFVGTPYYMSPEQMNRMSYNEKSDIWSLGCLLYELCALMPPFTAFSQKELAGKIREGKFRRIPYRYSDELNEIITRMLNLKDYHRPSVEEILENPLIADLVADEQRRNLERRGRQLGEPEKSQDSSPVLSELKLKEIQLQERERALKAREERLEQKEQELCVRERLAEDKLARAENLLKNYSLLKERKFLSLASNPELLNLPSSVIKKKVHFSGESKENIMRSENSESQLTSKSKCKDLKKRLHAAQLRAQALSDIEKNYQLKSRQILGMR
# Chain of ALK tyrosine kinase receptor (Q9UM73 whole entry): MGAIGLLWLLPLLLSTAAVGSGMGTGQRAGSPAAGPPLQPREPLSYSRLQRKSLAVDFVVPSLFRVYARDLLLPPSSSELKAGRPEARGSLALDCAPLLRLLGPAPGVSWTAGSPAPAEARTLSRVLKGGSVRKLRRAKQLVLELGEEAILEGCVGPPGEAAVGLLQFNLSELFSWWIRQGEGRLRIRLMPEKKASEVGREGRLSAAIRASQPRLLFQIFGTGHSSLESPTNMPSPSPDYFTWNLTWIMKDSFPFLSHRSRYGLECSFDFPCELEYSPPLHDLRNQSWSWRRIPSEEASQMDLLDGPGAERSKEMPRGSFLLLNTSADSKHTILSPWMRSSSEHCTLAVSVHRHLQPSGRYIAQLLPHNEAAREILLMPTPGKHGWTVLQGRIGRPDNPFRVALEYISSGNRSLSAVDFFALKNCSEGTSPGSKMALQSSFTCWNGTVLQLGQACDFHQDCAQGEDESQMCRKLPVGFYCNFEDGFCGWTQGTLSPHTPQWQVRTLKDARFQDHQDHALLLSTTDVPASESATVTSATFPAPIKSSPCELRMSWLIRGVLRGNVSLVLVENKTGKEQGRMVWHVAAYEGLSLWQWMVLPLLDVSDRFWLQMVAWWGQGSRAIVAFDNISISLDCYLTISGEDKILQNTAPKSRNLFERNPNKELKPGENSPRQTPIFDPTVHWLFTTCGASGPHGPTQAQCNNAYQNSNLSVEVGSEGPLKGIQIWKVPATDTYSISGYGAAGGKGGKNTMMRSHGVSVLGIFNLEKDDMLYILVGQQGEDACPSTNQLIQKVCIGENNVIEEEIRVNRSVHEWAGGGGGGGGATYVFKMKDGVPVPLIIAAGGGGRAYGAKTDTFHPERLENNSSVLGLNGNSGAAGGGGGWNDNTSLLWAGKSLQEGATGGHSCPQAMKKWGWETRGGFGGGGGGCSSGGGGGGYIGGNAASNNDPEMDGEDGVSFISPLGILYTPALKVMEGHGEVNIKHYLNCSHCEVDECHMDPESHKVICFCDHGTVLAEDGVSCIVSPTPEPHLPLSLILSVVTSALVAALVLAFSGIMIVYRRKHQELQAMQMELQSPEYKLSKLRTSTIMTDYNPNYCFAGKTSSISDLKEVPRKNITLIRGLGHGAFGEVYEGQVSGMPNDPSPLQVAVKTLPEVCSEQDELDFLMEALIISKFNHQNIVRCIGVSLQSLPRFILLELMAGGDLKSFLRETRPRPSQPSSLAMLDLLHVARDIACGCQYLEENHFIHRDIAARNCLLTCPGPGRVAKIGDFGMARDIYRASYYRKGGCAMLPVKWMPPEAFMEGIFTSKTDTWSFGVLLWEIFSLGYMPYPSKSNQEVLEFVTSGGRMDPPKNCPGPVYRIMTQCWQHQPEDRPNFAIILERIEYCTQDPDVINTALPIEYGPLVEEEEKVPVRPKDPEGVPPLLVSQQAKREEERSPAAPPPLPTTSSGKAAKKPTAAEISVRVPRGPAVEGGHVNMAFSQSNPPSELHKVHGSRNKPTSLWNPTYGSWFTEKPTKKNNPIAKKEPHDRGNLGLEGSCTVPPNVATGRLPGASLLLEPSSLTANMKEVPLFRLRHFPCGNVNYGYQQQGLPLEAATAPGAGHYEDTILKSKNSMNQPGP
# Chain of Serine/threonine-protein kinase 4 (Q13043 whole entry): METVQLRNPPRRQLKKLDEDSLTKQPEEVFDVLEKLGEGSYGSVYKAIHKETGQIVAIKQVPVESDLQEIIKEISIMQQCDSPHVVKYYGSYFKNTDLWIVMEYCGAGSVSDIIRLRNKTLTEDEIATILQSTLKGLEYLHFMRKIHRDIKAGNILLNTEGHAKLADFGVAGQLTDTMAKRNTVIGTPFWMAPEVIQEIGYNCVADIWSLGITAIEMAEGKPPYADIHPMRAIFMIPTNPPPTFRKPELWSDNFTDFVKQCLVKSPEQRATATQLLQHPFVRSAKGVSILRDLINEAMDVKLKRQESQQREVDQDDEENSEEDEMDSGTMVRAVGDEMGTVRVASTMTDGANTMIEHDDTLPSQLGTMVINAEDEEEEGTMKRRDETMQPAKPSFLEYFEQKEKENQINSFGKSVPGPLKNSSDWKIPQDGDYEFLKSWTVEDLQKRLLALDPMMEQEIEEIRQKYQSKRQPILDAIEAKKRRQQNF
# Chain of Serine/threonine-protein kinase pim-2 (Q9P1W9 whole entry): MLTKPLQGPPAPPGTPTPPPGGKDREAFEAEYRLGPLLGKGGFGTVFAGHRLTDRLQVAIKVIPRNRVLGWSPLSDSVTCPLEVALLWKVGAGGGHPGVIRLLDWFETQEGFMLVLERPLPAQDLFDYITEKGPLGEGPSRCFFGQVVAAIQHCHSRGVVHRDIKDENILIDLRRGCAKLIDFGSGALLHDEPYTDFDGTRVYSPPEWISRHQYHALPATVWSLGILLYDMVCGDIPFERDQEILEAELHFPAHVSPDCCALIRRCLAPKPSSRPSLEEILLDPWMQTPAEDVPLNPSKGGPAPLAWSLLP
compound,measurement,setting,value
CNC(=O)Nc1ccc2c(c1)CC[C@@]21OC(=O)N(CC(=O)N(Cc2ccc(F)cc2)[C@@H](C)C(F)(F)F)C1=O [A-485],inhibition,CREB-binding protein,inactive
same,Activity,[1],9%
same,IC50,[2],> 10 µM
same,IC50,[3],> 10 µM
same,IC50,[4],> 10 µM
same,IC50,[5],> 10 µM
same,IC50,[6],> 10 µM
same,IC50,[7],> 10 µM
same,IC50,[8],> 10 µM
same,IC50,[9],> 10 µM
same,IC50,[10],> 10 µM
same,INH,[11],> 10 µM
same,EC50,NCI-H727,6.63 µM
same,EC50,HCC2935,> 10 µM
same,EC50,NCI-H146,0.4 µM
same,EC50,NCI-H209,0.4 µM
same,EC50,NCI-H211,1.5 µM
same,EC50,NCI-H69,> 10 µM
same,EC50,NCI-H1417,> 10 µM
same,EC50,BT-20,0.34 µM
same,EC50,MDA-MB-453,1.87 µM
same,EC50,HCC1806,2.95 µM
same,EC50,HCC1395,> 10 µM
same,EC50,KMS-11,0.24 µM
same,EC50,NCI-H929,0.33 µM
same,EC50,L-363,0.51 µM
same,EC50,Karpas-1106P,0.41 µM
same,EC50,Daudi,0.43 µM
same,EC50,Raji,0.46 µM
same,EC50,OCI-Ly3,0.49 µM
same,EC50,SU-DHL-5,0.76 µM
same,EC50,Pfeiffer,0.86 µM
same,EC50,WSU-NHL,1.06 µM
same,EC50,OCI-AML2,2.03 µM
same,EC50,U-937,> 10 µM
same,half-life,[12],1.7 h
same,AUC at 168 h,[13],91.2 µg·h/mL
same,AUC at 168 h,[14],417 µg·h/mL
same,ΔTm,[15],5.8 °C
